From the array DNA melting data of Ke et al. (doi:10.1101/2024.01.08.574731)

Experiments:
[1] = folding enthalpy; higher = less favourable; fluorescence melt of hairpins on a sequencing array, two-state fit; details: sodium 0.088 M
Procedure, shortened: (§1)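 Melting temperature and folding enthalpy were obtained by bootstrapped two-state fitting. Fits used Cy3 fluorescence of library hairpins with annealed Cy3 and quencher oligos on a sequenced MiSeq flow cell, imaged in 50 mM Na-HEPES pH 8.0, 25 mM NaCl in 2.5 °C steps up to 60 °C and normalised to pre-quench Cy3 and control constructs. Four replicates were combined by inverse-variance weighting, and fitted temperatures were raised by 9.35 °C to match UV melts.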

[2] = melting temperature; fluorescence melt of hairpins on a sequencing array, two-state fit, raised by 9.35 °C to match UV melts; details: sodium 0.088 M
Procedure, shortened: as §1

Row | Sequence | folding enthalpy [1] [kcal/mol] | Tm [2] [°C]
1 | GAGTGGCCGAAAGGCCTC (((..(((....)))))) | -6.93 | 38.3
2 | GAGTGGCGAAAGCCCTC (((.(((....)))))) | -16.4 | 51.3
3 | GAGTGGGGAAACCCATTC ((.((((....)))).)) | -27.2 | 42.5
4 | GAGTGGGGAAACTCACTC (((((.(....).))))) | -40.9 | 49.2
5 | GAGTGGGGAAACTCGCTC (((.(.(....).).))) | -29.6 | 40.4
6 | GAGTGTGAAAACACTC ((((((....)))))) | -35 | 60.9
7 | GAGTGTGGAAACACGCTC (((.(((....))).))) | -26.9 | 54.5
8 | GAGTGTGGAAACGCACTC (((((.(....).))))) | -42.1 | 52.8
9 | GAGTTGCCGAAAGGCCTC (((..(((....)))))) | -9.97 | 34.9
10 | GAGTTGCGAAAGCACCTC (((.(((....))).))) | -26.3 | 47
11 | GAGTTGCGAAAGCACTC (((.(((....)))))) | -21.7 | 53.9
12 | GAGTTGGAAACAACTC ((((((....)))))) | -34.6 | 57.3
13 | GAGTTGGGAAACCAACCC (.(((((....))))).) | -13.8 | 40.5
14 | GAGTTGGGAAACCAACTC (((((((....))))))) | -39.4 | 62
15 | GAGTTGGGAAACTGACTC ((((..(....)..)))) | -26.7 | 34.4
16 | GAGTTTGGAAACAAGCTC (((.(((....))).))) | -34.8 | 44.5
17 | GATAAACGAAAGTTATC (((.(((....)))))) | -15.1 | 33.9
18 | GATAAACGAAAGTTCATC (((.(((....))).))) | -27.3 | 29.2
19 | GATAACCGAAAGGTCATC (((.(((....))).))) | -21.3 | 37.2
20 | GATAACGAAAGTTATATC ((((((....)))..))) | -16 | 38.9
21 | GATAACGGAAACGTTACC (.(((((....))))).) | -16.5 | 34
22 | GATAATGGAAACGTTATC (((((.(....).))))) | -29.4 | 34.6
23 | GATACACCGAAAGGTATC (((..(((....)))))) | -13.2 | 30.3
24 | GATACACGAAAGTGAATC (((.(((....))).))) | -22.1 | 45.2

Row | Sequence | folding enthalpy [1] [kcal/mol] | Tm [2] [°C]
25 | GATACACGAAAGTGGATC (((.(((....))).))) | -37.4 | 56.6
26 | GATACAGGAAACCGTATC (((((.(....).))))) | -29.6 | 36.5
27 | GATACCCGAAAGGGAATC (((.(((....))).))) | -23.9 | 48
28 | GATACCGAAAGGTCTATC ((((((....)))..))) | -5.86 | 19.6
29 | GATACCGAAAGGTGCATC ((((((....)))..))) | -9.69 | 27.4
30 | GATACCGAAAGGTTATC ((((((....))).))) | -17.7 | 37.6
31 | GATACCGGAAACGATATC ((((.((....)).)))) | -25.8 | 34.8
32 | GATACGGGAAACCATATC ((((.((....)).)))) | -19.3 | 28.2
33 | GATACGGGAAACCGTATC (((((((....))))))) | -35.8 | 59.4
34 | GATAGAGCGAAAGCTATC (((..(((....)))))) | -13 | 32.3
35 | GATAGCCCGAAAGGGATC (((..(((....)))))) | -8.63 | 32.6
36 | GATAGCCGAAAGGCATC (((.(((....)))))) | -12.2 | 43.3
37 | GATAGCCGAAAGGCCATC (((.(((....))).))) | -13.8 | 39.6
38 | GATAGCGAAAGCTTATC ((((((....))).))) | -13.7 | 39
39 | GATAGCGCGAAAGCGATC (((..(((....)))))) | -9.46 | 32.2
40 | GATAGTGGAAACACTACC (.(((((....))))).) | -12.4 | 33.1
41 | GATAGTGGAAACACTGTC ((.((((....)))).)) | -29.7 | 43.4
42 | GATATACGAAAGTAATC (((.(((....)))))) | -9.45 | 23.8
43 | GATATCCCGAAAGGGATC (((..(((....)))))) | -8.05 | 32.5
44 | GATATCGGAAACGATATC (((((((....))))))) | -42.4 | 56.7
45 | GATATGACGAAAGTCATC (((..(((....)))))) | -10.7 | 33.3
46 | GATATTCCGAAAGGAATC (((..(((....)))))) | -11.4 | 32.7
47 | GATATTGGAAACAATGTC ((.((((....)))).)) | -30.9 | 36.3
48 | GATCAAAACCTTGATC ((((((....)))))) | -32.5 | 44.4

Row | Sequence | folding enthalpy [1] [kcal/mol] | Tm [2] [°C]
49 | GATCAAAACGTTGATC ((((((....)))))) | -28.1 | 39.8
50 | GATCAAAACTTGATC ((((((...)))))) | -27.6 | 41.7
51 | GATCAAAATGTTGATC ((((((....)))))) | -28.1 | 38.4
52 | GATCAAAATTTGATC ((((((...)))))) | -26.4 | 39.3
53 | GATCAAACACTTGATC ((((((....)))))) | -28.7 | 37.9
54 | GATCAAACATTTGATC ((((((....)))))) | -30.2 | 42.4
55 | GATCAAACCTTTGATC ((((((....)))))) | -30.1 | 46
56 | GATCAAAGTCTTGATC ((((((....)))))) | -31.1 | 41.7
57 | GATCAAAGTTTTGATC ((((((....)))))) | -29.2 | 46.1
58 | GATCAAATCTTGATC ((((((...)))))) | -27.8 | 42
59 | GATCAAATGCTTGATC ((((((....)))))) | -29.6 | 41.5
60 | GATCAACAACTTGATC ((((((....)))))) | -35.1 | 38.4
61 | GATCAACAATTTGATC ((((((....)))))) | -26.8 | 38
62 | GATCAACCAATTGATC ((((((....)))))) | -32.7 | 39
63 | GATCAACCATTGATC ((((((...)))))) | -29 | 38.8
64 | GATCAACCTCTTGATC ((((((....)))))) | -30.3 | 43.5
65 | GATCAACGAATTGATC ((((((....)))))) | -25.8 | 38.5
66 | GATCAACGGCTTGATC ((((((....)))))) | -28.7 | 42.4
67 | GATCAACTCCTTGATC ((((((....)))))) | -36.6 | 44.2
68 | GATCAACTCGTTGATC ((((((....)))))) | -42.6 | 57.5
69 | GATCAACTGTTTGATC ((((((....)))))) | -32.3 | 43.2
70 | GATCAACTTGTTGATC ((((((....)))))) | -51.7 | 60.5
71 | GATCAAGAATTGATC ((((((...)))))) | -34.6 | 51.9
72 | GATCAAGACATTGATC ((((((....)))))) | -38.8 | 50.1

Row | Sequence | folding enthalpy [1] [kcal/mol] | Tm [2] [°C]
73 | GATCAAGCCCTTGATC ((((((....)))))) | -49.1 | 49.4
74 | GATCAAGCGGTTGATC ((((((....)))))) | -38.1 | 46.5
75 | GATCAAGCTTTTGATC ((((((....)))))) | -34.8 | 44.5
76 | GATCAAGGACTTGATC ((((((....)))))) | -40 | 50.7
77 | GATCAAGGATTGATC ((((((...)))))) | -38.8 | 49.8
78 | GATCAAGGGCTTGATC ((((((....)))))) | -34.6 | 46.7
79 | GATCAAGGGTTGATC ((((((...)))))) | -24 | 40.3
80 | GATCAAGTAATTGATC ((((((....)))))) | -32.1 | 50
81 | GATCAAGTATTGATC ((((((...)))))) | -43.4 | 51.8
82 | GATCAAGTGGTTGATC ((((((....)))))) | -27.6 | 41.9
83 | GATCAAGTTTTTGATC ((((((....)))))) | -36 | 45.5
84 | GATCAATCAGTTGATC ((((((....)))))) | -29.6 | 44.4
85 | GATCAATCATTTGATC ((((((....)))))) | -37.3 | 45.5
86 | GATCAATCCTTGATC ((((((...)))))) | -28.7 | 44
87 | GATCAATCGTTTGATC ((((((....)))))) | -33.8 | 45.7
88 | GATCAATCTATTGATC ((((((....)))))) | -43.2 | 49.8
89 | GATCAATCTGTTGATC ((((((....)))))) | -35.1 | 45.6
90 | GATCAATGACTTGATC ((((((....)))))) | -29.1 | 39.7
91 | GATCAATGCCTTGATC ((((((....)))))) | -26.2 | 45.3
92 | GATCAATGGGTTGATC ((((((....)))))) | -35.5 | 48.3
93 | GATCAATTCCTTGATC ((((((....)))))) | -35.3 | 45.4
